Results on 14 compounds are retold here after ChEMBL document CHEMBL1157541, “Identification and characterization of 4-chloro-N-(2-{[5-trifluoromethyl)-2-pyridyl]sulfonyl}ethyl)benzamide (GSK3787), a selective and irreversible peroxisome proliferator-activated receptor delta (PPARdelta) antagonist” (J Med Chem, 2010).

Active and inactive are the calls of the source. The calls are words filed in the database; no cut-off is given here.

The target in data set [1] is T1, Peroxisome proliferator-activated receptor delta (Homo sapiens, UniProt Q03181).
T1 sequence (Q03181 whole entry): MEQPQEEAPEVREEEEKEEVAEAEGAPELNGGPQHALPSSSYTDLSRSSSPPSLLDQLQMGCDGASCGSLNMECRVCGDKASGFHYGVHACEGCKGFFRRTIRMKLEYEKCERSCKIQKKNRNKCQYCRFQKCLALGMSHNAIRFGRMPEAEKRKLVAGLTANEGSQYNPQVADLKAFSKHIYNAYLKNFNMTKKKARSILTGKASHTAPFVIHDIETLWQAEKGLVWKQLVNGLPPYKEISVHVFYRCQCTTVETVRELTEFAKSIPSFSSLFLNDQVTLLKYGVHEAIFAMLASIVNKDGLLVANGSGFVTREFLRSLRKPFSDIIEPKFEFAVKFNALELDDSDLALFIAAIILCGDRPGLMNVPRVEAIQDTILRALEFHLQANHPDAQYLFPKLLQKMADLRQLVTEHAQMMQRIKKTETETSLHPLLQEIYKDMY

Data set [2] addresses T2, Peroxisome proliferator-activated receptor gamma (Homo sapiens, UniProt P37231).
T2 sequence (P37231 whole entry): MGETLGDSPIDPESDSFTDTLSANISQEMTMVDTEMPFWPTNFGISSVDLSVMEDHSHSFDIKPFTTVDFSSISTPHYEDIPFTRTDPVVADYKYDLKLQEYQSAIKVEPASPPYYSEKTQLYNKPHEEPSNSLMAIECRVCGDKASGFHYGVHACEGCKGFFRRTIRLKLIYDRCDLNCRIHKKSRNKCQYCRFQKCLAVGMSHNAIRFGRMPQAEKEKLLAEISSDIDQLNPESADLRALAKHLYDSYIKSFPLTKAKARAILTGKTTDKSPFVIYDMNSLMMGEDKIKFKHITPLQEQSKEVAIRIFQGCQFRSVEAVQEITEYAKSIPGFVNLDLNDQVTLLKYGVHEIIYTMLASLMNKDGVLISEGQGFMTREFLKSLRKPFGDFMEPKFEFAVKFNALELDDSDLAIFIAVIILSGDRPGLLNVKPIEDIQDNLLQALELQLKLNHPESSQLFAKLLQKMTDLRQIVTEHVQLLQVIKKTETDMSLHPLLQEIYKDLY
The data set can be described thus: Inhibition of human PPARgamma receptor by ligand displacement assay.

Data set [3] concerns the target T3, Peroxisome proliferator-activated receptor alpha (Homo sapiens, UniProt Q07869).
T3 sequence (Q07869 whole entry): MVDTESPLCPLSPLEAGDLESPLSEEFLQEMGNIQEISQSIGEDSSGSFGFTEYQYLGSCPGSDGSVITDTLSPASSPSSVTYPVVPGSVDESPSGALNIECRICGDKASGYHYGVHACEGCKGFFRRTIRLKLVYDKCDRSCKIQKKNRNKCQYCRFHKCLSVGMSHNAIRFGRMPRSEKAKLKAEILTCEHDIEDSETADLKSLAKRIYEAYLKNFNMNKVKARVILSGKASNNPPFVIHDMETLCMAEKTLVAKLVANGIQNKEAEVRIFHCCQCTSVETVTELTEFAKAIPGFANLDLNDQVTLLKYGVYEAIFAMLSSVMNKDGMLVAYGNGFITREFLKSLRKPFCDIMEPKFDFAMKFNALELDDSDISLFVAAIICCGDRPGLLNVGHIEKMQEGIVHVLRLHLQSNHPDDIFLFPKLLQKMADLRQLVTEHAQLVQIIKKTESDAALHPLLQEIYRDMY
The data set can be described thus: Displacement of [3H]GW2433 from human PPARalpha receptor by ligand displacement assay.

For data set [4], the target named is T1, Peroxisome proliferator-activated receptor delta. In words: Inhibition of human PPARdelta receptor by ligand displacement assay.
The nature of data set [5]: Oral bioavailability in C57BL/6 mouse at 10 mg/kg. It counts as ADME, organism-based. The note with it: in vivo. The method, boiled down: (§1)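 Male C57BL/6 mice were dosed intravenously at 0.5 mg/kg and orally at 10 mg/kg. Clearance and Vss were taken from the iv arm. Cmax, AUCinf, half-life and oral bioavailability were taken from the oral arm. Values are given as mean ± deviation.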

Data set [6] is described as follows: Cmax in C57BL/6 mouse at 10 mg/kg, po. It counts as ADME, organism-based. On the set-up: dose 10 mg/kg, route oral. To be noted: in vivo. In a few lines: as §1
A short description of data set [7]: Volume of distribution at steady state in C57BL/6 mouse at 0.5 mg/kg, iv. The class given is ADME, organism-based. On the set-up: dose 0.5 mg/kg, route intravenous. The note with it: in vivo, read-out: Vdss. In a few lines:
as §1

The species named for data set [8] is Homo sapiens. In words: Inhibition of PDK4 gene expression in human skeletal muscle cell at 10 to 10000 nM. The class given is functional. The method, boiled down:
(§2)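 Human skeletal muscle cells were treated with compound at various doses without added agonist. Basal CPT1a and PDK4 transcript expression was assessed.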

The next data set relates to RKO. In words: Antiproliferative against human RKO cells at 10 uM. It counts as functional, cell-based. The method, boiled down: (§3)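 Colorectal lines (SW480, HCT116, DLD1, RKO) and non-colorectal lines (A549, HEK293) were incubated with compound for 3 days at concentrations up to 10 μM. Proliferation was compared with DMSO vehicle. Staurosporine and actinomycin D served as positive controls.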

Data set [9] is described as follows: AUC (0 to infinity) in C57BL/6 mouse at 10 mg/kg, po. The class given is ADME, organism-based. Also noted: dose 10 mg/kg, route oral, time infinity. The note with it: plasma. The method, boiled down: as §1
Data set [10] is filed under the species Homo sapiens. The data set can be described thus: Inhibition of CPT1a gene expression in human skeletal muscle cell at 10 to 10000 nM. It counts as functional. The method, boiled down: as §2
The next data set concerns A549. In words: Antiproliferative against human A549 cells at 10 uM. The class given is functional, cell-based. The method, boiled down:
as §3

The test system of a further data set is HEK293. In words: Antiproliferative against human HEK293 cells at 10 uM. The class given is functional, cell-based. In a few lines: as §3
The next data set concerns HCT-116. In words: Antiproliferative against human HCT116 cells at 10 uM. The class given is functional, cell-based. In a few lines: as §3
The next data set concerns SW480. The data set can be described thus: Antiproliferative against human SW480 cells at 10 uM. It counts as functional, cell-based. The method, boiled down: as §3
Data set [11] in a line: Half life in C57BL/6 mouse at 10 mg/kg, po. It counts as ADME, organism-based. Also noted: dose 10 mg/kg, route oral. The note with it: in vivo. In a few lines: as §1
Data set [12] in a line: Clearance in C57BL/6 mouse at 0.5 mg/kg, iv. On the set-up: dose 0.5 mg/kg, route intravenous. The class given is ADME, organism-based. The note with it: in vivo. The method, boiled down:
as §1

The species named for data set [13] is Homo sapiens. The data set can be described thus: Inhibition of against 2-(4-((2-(3-fluoro-4-(trifluoromethyl)phenyl)-4-methylthiazol-5-yl)methylthio)-2-methylphenoxy)acetic acid-induced PDK4 gene expression in human skeletal muscle cell at 10 to 10000 nM. It counts as functional. In a few lines: (§4)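 Human skeletal muscle cells were stimulated with PPARδ agonist to induce transcription of the target genes CPT1a and PDK4. Compound was co-tested at various doses, and antagonism of the agonist-stimulated expression was read out.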

Data set [14] is filed under the species Homo sapiens. The data set can be described thus: Inhibition of against 2-(4-((2-(3-fluoro-4-(trifluoromethyl)phenyl)-4-methylthiazol-5-yl)methylthio)-2-methylphenoxy)acetic acid-induced CPT1a gene expression in human skeletal muscle cell at 10 to 10000 nM. The class given is functional. In a few lines: as §4
A further data set deals with DLD-1. In words: Antiproliferative against human DLD1 cells at 10 uM. It counts as functional, cell-based. In a few lines: as §3

Consider `CC(C)Cc1ccc(C(=O)NCCS(=O)(=O)c2ccc(C(F)(F)F)cn2)cc1`, for which the IC50 in data set [1] is 0.2 µM; in data set [2] it was greater than 10 µM; in data set [3], greater than 10 µM; in [4], 0.316 µM.
Turning to `O=C(NCCS(=O)(=O)c1ccc(C(F)(F)F)cn1)c1ccc(Br)cc1F`, the IC50 in [1] was 0.0794 µM; in [2], greater than 10 µM; in [3] it was greater than 10 µM; in [4], 0.0501 µM.
For the compound `O=C(NCCS(=O)(=O)c1ccc(C(F)(F)F)cn1)c1ccc(OC(F)(F)F)cc1`, the IC50 in data set [2] is greater than 10 µM; in data set [3] it was greater than 10 µM; in data set [4] it was 0.1 µM.
For the compound `Cc1ccc(S(=O)(=O)CCNC(=O)c2ccc(Cl)cc2)nc1`, the 50% inhibitory concentration (IC50) in [2], in data set [3] and in [4] was greater than 10 µM in each case.
With `Cc1cc(C(=O)NCCS(=O)(=O)c2ccc(C(F)(F)F)cn2)ccc1Cl`, the IC50 in data set [1] is 0.251 µM; in [2], greater than 10 µM; in data set [3] it was greater than 10 µM; in [4] it was 0.126 µM.
Consider `O=C(NCCCS(=O)(=O)c1ccc(C(F)(F)F)cn1)c1ccc(OC(F)(F)F)cc1`, for which the IC50 is greater than 10 µM in data set [2], greater than 10 µM in [3] and 1.26 µM in data set [4].
For the compound `O=C(NCCS(=O)(=O)c1ccc(C(F)(F)F)cn1)c1ccc(C2CCCCC2)cc1`, the IC50 in [2] was greater than 10 µM; in [3] it was greater than 10 µM; in data set [4] it was 1 µM.
`O=C(NCCS(=O)(=O)c1ccccn1)c1ccc(Cl)cc1`: the IC50 in [2], in [3] and in data set [4] was greater than 10 µM throughout.
Take `O=C(NCCS(=O)(=O)c1ccc(C(F)(F)F)cn1)c1ccc(-c2ccccc2)cc1`: the 50% inhibitory concentration (IC50) in [1] was 0.251 µM; in [2], greater than 10 µM; in data set [4] it was 0.2 µM.
Take `O=C(NCCS(=O)(=O)c1ccc(C(F)(F)F)cn1)c1ccc(Cl)cc1`: the bioavailability in data set [5] is 77%. In addition, the IC50 in data set [1] is 0.126 µM; in data set [2], greater than 10 µM; in data set [3], greater than 10 µM; in data set [4], 0.2 µM. This compound showed a peak concentration (Cmax) in data set [6] of 881 ng/mL. The Vd in data set [7] turned out to be 1.7 L/kg. For the same compound, the result in the data set listed under Homo sapiens [8], in the data set with RKO, in the data set with A549, in the data set with HEK293, with HCT-116 and with SW480 was inactive. Further, the outcome in the data set with DLD-1 was inactive. The AUC(0-inf) in data set [9] is 3340 ng·h/mL. Moreover, the result in the data set filed under Homo sapiens [10], in the data set filed under Homo sapiens [13] and in the data set filed under Homo sapiens [14] was Active. In addition, the half-life in data set [11] is 2.7 h. The clearance in [12] was determined as 39 mL/min/kg.
With `O=C(NCCS(=O)(=O)c1ccc(C(F)(F)F)cn1)c1ccc(Cl)c(Br)c1`, the half-maximal inhibitory concentration (IC50) in data set [1] was 0.251 µM; in data set [2], greater than 10 µM; in [3], greater than 10 µM; in data set [4], 0.126 µM.
In the case of `O=C(NCCCS(=O)(=O)c1ccc(C(F)(F)F)cn1)c1ccc(Cl)cc1`, the IC50 in [2], in data set [3] and in [4] was greater than 10 µM each time.
For the compound `COC(=O)c1sccc1S(=O)(=O)Nc1ccc(Nc2ccccc2)cc1OC`, the IC50 in [2] and in data set [3] was greater than 10 µM throughout.
For the compound `O=C(NCCS(=O)(=O)c1ccc(C(F)(F)F)cn1)c1ccc(Cl)cc1Cl`, the concentration for half-maximal inhibition (IC50) is 0.2 µM in data set [1], greater than 10 µM in [2], greater than 10 µM in data set [3] and 0.158 µM in [4].
